Laboratory results taken from ChEMBL document CHEMBL3580529, “Limonoids with Anti-HIV Activity from Cipadessa cinerascens” (J Nat Prod, 2015).

Assays:
[1] = test system: Human immunodeficiency virus 1; assay: Antiviral activity against HIV1 NL4-3 infected in human MT4 cells assessed as inhibition of virus-induced cytopathic effect incubated for 3 to 4 days by MTT assay; type: functional, organism-based; details: Human immunodeficiency virus 1, NL4-3, MT4
Procedure, shortened: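 MT-4 cells seeded with serial compound dilutions, then infected with HIV-1 NL4-3 at final MOI 0.03; 37 °C, 5% CO2, humidified, 3 or 4 days. MTT (5 mg/mL in PBS) added for 3 h, cells lysed in 10% Triton X-100/acidified 2-propanol, absorbance 570 nm. EC50 = concentration giving 50% protection against HIV-induced cytopathic effect.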

[2] = Selectivity index, ratio of CC50 against human MT4 cells to EC50 for HIV1 NL4-3 infected in human MT4 cells; type: toxicity, cell-based; details: MT4 cells (CC50) and HIV1 NL4-3 infected MT4 cells (EC50)
Procedure, shortened: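 SI calculated as CC50 (MT-4 cytotoxicity, MTT read-out) divided by EC50 (protection of MT-4 cells from HIV-1 NL4-3 cytopathic effect, MOI 0.03), both from parallel 3–4 day assays at 37 °C.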

[3] = Cytotoxicity against human MT4 cells assessed as reduction in cell viability incubated for 3 to 4 days by MTT assay; type: cell-based
Procedure, shortened: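 Serially diluted compounds on MT-4 cells, 37 °C, 5% CO2, humidified, 3 or 4 days; viability by MTT (5 mg/mL in PBS, 3 h), formazan solubilized with 10% Triton X-100 in acidified 2-propanol, read at 570 nm. CC50 = concentration killing 50% of MT-4 cells.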

SMILES	EC50 [1]	selectivity ratio [2]	CC50 [3]
COC(=O)C[C@H]1C(C)(C)[C@H](O)[C@H](O)[C@@H]2OC3=C(C)C4=CC(=O)O[C@@H](c5ccoc5)[C@]4(C)C[C@@H]3[C@@]21C	> 100 µM		
COC(=O)C[C@H]1C(C)(C)[C@H](O)[C@H](O)[C@@H]2OC3=C(C)C4=CC(=O)O[C@@H](c5ccoc5)[C@]4(C)[C@@H](O)[C@@H]3[C@@]21C	> 100 µM		
COC(=O)C[C@H]1C(C)(C)[C@H](OC(C)=O)[C@H](OC(C)=O)[C@@H]2O[C@]34CC(=O)O[C@@H](c5ccoc5)[C@]3(C)[C@@H](O)[C@@H](C(=O)[C@]4(C)O)[C@@]21C	> 100 µM		
C=C1[C@@H]2C[C@@]3(C)[C@H](c4ccoc4)OC(=O)C[C@]13O[C@H]1C[C@@H](O)C(C)(C)[C@H](CC(=O)OC)[C@@]1(C)C2=O	> 100 µM		
COC(=O)C[C@H]1C(C)(C)[C@H](OC(C)=O)[C@H](OC(C)=O)[C@@H]2O[C@]34CC(=O)O[C@@H](c5ccoc5)[C@]3(C)[C@@H](O)[C@@H](C(=O)[C@@]4(C)O)[C@@]21C	> 100 µM		
C=C1[C@@H]2C[C@@]3(C)[C@H](C4=C[C@@H](O)OC4=O)OC(=O)C[C@]13O[C@H]1C[C@@H](OC(C)=O)C(C)(C)[C@H](CC(=O)OC)[C@@]1(C)C2=O	> 100 µM		
COC(=O)C[C@H]1C(C)(C)[C@H](OC(C)=O)C[C@@H]2O[C@]34CC(=O)O[C@@H](c5ccoc5)[C@]3(C)[C@@H](O)[C@@H](C(=O)[C@@H]4C)[C@@]21C	> 100 µM		
CCC(C)C(O)C(=O)O[C@H]1[C@H](OC=O)[C@H]([C@@]2(C)[C@@H](OC(C)=O)CC(=O)O[C@](C)(COC(C)=O)[C@@H]2CC(=O)OC)C(COC)=C2[C@H](O)C[C@@H](c3ccoc3)[C@@]21C (some centres not stated)	6.1 µM	> 6.5	> 40 µM
C=C1[C@H]2C(=O)[C@@]3(C)[C@@H](O[C@@]14CC(=O)O[C@@H](c1ccoc1)[C@]4(C)[C@H]2O)[C@@H](O)[C@@H](OC(C)=O)C(C)(C)[C@@H]3CC(=O)OC	5.5 µM	> 7.2	> 40 µM
COC(=O)C[C@H]1C(C)(C)[C@H](OC(C)=O)[C@H](OC(C)=O)[C@@H]2O[C@]34CC(=O)O[C@@H](c5ccoc5)[C@]3(C)[C@@H](O)[C@@H](C(=O)[C@@H]4C)[C@@]21C	> 100 µM		
C=C1[C@H]2C(=O)[C@@]3(C)[C@@H](O[C@@]14CC(=O)O[C@@H](c1ccoc1)[C@]4(C)[C@H]2OC(C)=O)[C@@H](O)[C@@H](OC(C)=O)C(C)(C)[C@@H]3CC(=O)OC	> 100 µM		
C=C1[C@H]2C(=O)[C@@]3(C)[C@@H](O[C@@]14CC(=O)O[C@@H](C1=C[C@@H](O)OC1=O)[C@]4(C)[C@H]2OC(C)=O)[C@@H](OC(C)=O)[C@@H](OC(C)=O)C(C)(C)[C@@H]3CC(=O)OC	> 100 µM		
C=C1[C@H]2C(=O)[C@@]3(C)[C@@H](O[C@@]14CC(=O)O[C@@H](c1ccoc1)[C@]4(C)[C@H]2O)[C@@H](OC(C)=O)[C@@H](OC(C)=O)C(C)(C)[C@@H]3CC(=O)OC	> 100 µM		
COC(=O)C[C@H]1C(C)(C)[C@H](OC(C)=O)[C@H](O)[C@@H]2O[C@]34CC(=O)O[C@@H](c5ccoc5)[C@]3(C)[C@@H](O)[C@@H](C(=O)[C@@H]4C)[C@@]21C	> 100 µM		
C=C1[C@H]2C(=O)[C@@]3(C)[C@@H](O[C@@]14CC(=O)O[C@@H](C1=C[C@@H](O)OC1=O)[C@]4(C)[C@H]2OC(C)=O)[C@@H](OC(C)=O)CC(C)(C)[C@@H]3CC(=O)OC	> 100 µM		
Cc1ccnc2c1NC(=O)c1cccnc1N2C1CC1 [NEVIRAPINE]	0.1 µM	> 833	
COC(=O)C[C@H]1C(C)(C)[C@H](OC(C)=O)[C@H](O)[C@@H]2OC3=C(C)C4=CC(=O)O[C@@H](c5ccoc5)[C@]4(C)[C@@H](O)[C@@H]3[C@@]21C	> 100 µM		
